Measured values reported in ChEMBL document CHEMBL1145867, “Muraymycins, novel peptidoglycan biosynthesis inhibitors: synthesis and SAR of their analogues” (2003).
≈ marks a conversion by molar mass, not a printed value. Calls of active or inactive are those of the source. No cut-off for these calls is given here.

What was measured:
[1] = The inhibitory activity of compound against MraY or MurG at 100 ug/mL; No Inhibition
[2] = The inhibitory activity of compound against MraY or MurG at 6.25 ug/mL; No Inhibition
[3] = The inhibitory activity of compound against MraY or MurG at 50 ug/mL; No Inhibition
[4] = test system: Staphylococcus sp.; experiment: In vitro antimicrobial activity against Staphylococci; assay type: functional, staphyl ococcus species
Procedure, shortened: (§1)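 Broth microdilution per NCCLS guidance. Serial dilutions of each agent in microtiter plates are inoculated with each organism to 10⁵ CFU/mL and incubated 18–22 h at 35 C in ambient air. MIC is the lowest concentration giving complete growth inhibition, judged by the unaided eye.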

[5] = The inhibitory activity of compound against MraY or MurG at 25 ug/mL; No Inhibition
[6] = test system: Bacteria; experiment: In vitro antimicrobial activity against gram-negative organisms (10); assay type: functional; procedure, shortened: as §1
[7] = test system: Enterococcus sp.; experiment: In vitro antimicrobial activity against Enterococci; assay type: functional; procedure, shortened: as §1
[8] = The inhibitory activity of compound against MraY or MurG at 12.5 ug/mL; No Inhibition
[9] = test system: Klebsiella pneumoniae; experiment: In vitro antimicrobial activity against Klebsiella pneumoniae GC 4534; assay type: functional; procedure, shortened: as §1
[10] = test system: Enterobacter cloacae; experiment: In vitro antimicrobial activity against Enterobacter cloacae GC 3783; assay type: functional; procedure, shortened: as §1
[11] = test system: Staphylococcus sp.; experiment: In vitro antimicrobial activity against CNS GC 4538; assay type: functional; procedure, shortened: as §1
[12] = test system: Escherichia coli; experiment: In vitro antimicrobial activity against Escherichia coli GC 2214; assay type: functional; procedure, shortened: as §1
[13] = test system: Enterococcus faecalis; experiment: In vitro antimicrobial activity against Enterococcus faecalis GC 4555; assay type: functional; procedure, shortened: as §1
[14] = test system: Staphylococcus aureus; experiment: In vitro antimicrobial activity against Staphylococcu aureus GC 4536; assay type: functional; procedure, shortened: as §1
[15] = test system: Staphylococcus aureus; experiment: In vitro antimicrobial activity against Staphylococcu aureus GC 2216; assay type: functional; procedure, shortened: as §1
[16] = test system: Escherichia coli; experiment: In vitro antimicrobial activity against Escherichia coli GC 4559; assay type: functional; procedure, shortened: as §1
[17] = test system: Candida albicans; experiment: In vitro antimicrobial activity against Candida albicans GC 3066; assay type: functional; procedure, shortened: as §1
[18] = test system: Staphylococcus aureus; experiment: In vitro antimicrobial activity against Staphylococcu aureus GC 1131; assay type: functional
Procedure, shortened: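 Broth dilution per NCCLS recommendations. Serial dilutions in microtiter plates inoculated to 10⁵ CFU/mL, then incubated 18–22 h at 35 C in ambient air. MIC taken as the lowest concentration giving complete growth inhibition by unaided eye.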

[19] = test system: Escherichia coli; experiment: In vitro antimicrobial activity against Escherichia coli GC 4560; assay type: functional; procedure, shortened: as §1
[20] = test system: Escherichia coli; experiment: In vitro antimicrobial activity against Escherichia coli GC 3226; assay type: functional; procedure, shortened: as §1
[21] = The inhibitory activity of compound against MraY or MurG at 50 ug/mL; Inhibit
[22] = test system: Pseudomonas aeruginosa; experiment: In vitro antimicrobial activity against Pseudomonas aeruginosa GC 2214; assay type: functional; procedure, shortened: as §1
[23] = test system: Pseudomonas aeruginosa; experiment: In vitro antimicrobial activity against Pseudomonas aeruginosa GC 4532; assay type: functional; procedure, shortened: as §1
[24] = test system: Staphylococcus sp.; experiment: In vitro antimicrobial activity against CNS GC 4547; assay type: functional; procedure, shortened: as §1
[25] = test system: Enterococcus faecalis; experiment: In vitro antimicrobial activity against Enterococcus faecalis GC 842; assay type: functional; procedure, shortened: as §1
[26] = test system: Serratia marcescens; experiment: In vitro antimicrobial activity against Serratia marcescens GC 4077; assay type: functional; procedure, shortened: as §1
[27] = test system: Enterococcus faecalis; experiment: In vitro antimicrobial activity against Enterococcus faecalis GC 2242; assay type: functional; procedure, shortened: as §1
[28] = The inhibitory activity of compound against MraY or MurG at 100 ug/mL; Inhibit
[29] = test system: Morganella morganii; experiment: In vitro antimicrobial activity against Morganella morganii GC 4531; assay type: functional; procedure, shortened: as §1

## COc1ccc(Cn2c(=O)ccn([C@@H]3OC([C@H](O)[C@H](NCCCNC(=O)[C@H](N)CCC(=O)OC(C)(C)C)C(=O)OC(C)(C)C)[C@@H](O[Si](C)(C)C(C)(C)C)[C@H]3O[Si](C)(C)C(C)(C)C)c2=O)cc1 (stereo partly drawn)
[1]
  Inhibitory activity: inactive
[2]
  Inhibitory activity: inactive
[3]
  Inhibitory activity: inactive
[4]
  MIC: > 128 µg/mL
[5]
  Inhibitory activity: inactive
[6]
  MIC: > 128 µg/mL
[7]
  MIC: > 128 µg/mL
[8]
  Inhibitory activity: inactive

## COc1ccc(Cn2c(=O)ccn([C@@H]3OC([C@H](O)[C@H](NCCCNC(=O)[C@@H](CC(C)C)NC(=O)OCc4ccccc4)C(=O)OC(C)(C)C)[C@@H](O)[C@H]3O)c2=O)cc1 (stereo partly drawn)
[4]
  MIC: > 128 µg/mL
[6]
  MIC: > 128 µg/mL
[7]
  MIC: > 128 µg/mL

## COc1ccc(Cn2c(=O)ccn([C@@H]3OC([C@H](O)[C@H](NCCCNC(=O)[C@@H](CC(C)C)NC(=O)[C@H](CCC/N=C(\N)N[N+](=O)[O-])NC(=O)N[C@H](C(=O)OCc4ccccc4)C(C)C)C(=O)OC(C)(C)C)[C@@H](O[Si](C)(C)C(C)(C)C)[C@H]3O[Si](C)(C)C(C)(C)C)c2=O)cc1 (stereo partly drawn)
[4]
  MIC: > 128 µg/mL
[6]
  MIC: > 128 µg/mL
[7]
  MIC: > 128 µg/mL

## COc1ccc(Cn2c(=O)ccn([C@@H]3OC([C@H](O)[C@H](NCCCNC(=O)[C@H](N)CCc4ccccc4)C(=O)OC(C)(C)C)[C@@H](O[Si](C)(C)C(C)(C)C)[C@H]3O[Si](C)(C)C(C)(C)C)c2=O)cc1 (stereo partly drawn)
[1]
  Inhibitory activity: inactive
[2]
  Inhibitory activity: inactive
[3]
  Inhibitory activity: inactive
[4]
  MIC: > 128 µg/mL
[5]
  Inhibitory activity: inactive
[6]
  MIC: > 128 µg/mL
[7]
  MIC: > 128 µg/mL
[8]
  Inhibitory activity: inactive

## COc1ccc(Cn2c(=O)ccn([C@@H]3OC([C@H](O)[C@H](NCCCNC(=O)[C@@H](CC(C)C)NC(=O)[C@H](CCCN=C(N)N)NC(=O)N[C@H](C(=O)O)C(C)C)C(=O)OC(C)(C)C)[C@@H](O[Si](C)(C)C(C)(C)C)[C@H]3O[Si](C)(C)C(C)(C)C)c2=O)cc1 (stereo partly drawn)
[4]
  MIC: > 128 µg/mL
[6]
  MIC: > 128 µg/mL
[7]
  MIC: > 128 µg/mL

## COc1ccc(Cn2c(=O)ccn([C@@H]3OC([C@H](O)[C@H](NCCCNC(=O)[C@H](NC(=O)[C@H](CCC/N=C(\N)N[N+](=O)[O-])NC(=O)N[C@H](C(=O)OCc4ccccc4)C(C)C)C(C)O)C(=O)OC(C)(C)C)[C@@H](O[Si](C)(C)C(C)(C)C)[C@H]3O[Si](C)(C)C(C)(C)C)c2=O)cc1 (stereo partly drawn)
[4]
  MIC: 128 µg/mL (≈ 97.4 µM)
[6]
  MIC: 64 µg/mL (≈ 48.7 µM)
[7]
  MIC: 64 µg/mL (≈ 48.7 µM)

## COc1ccc(Cn2c(=O)ccn([C@@H]3OC([C@H](O)[C@H](NCCCNC(=O)[C@H](N)CCCCNC(=O)OCc4ccccc4)C(=O)OC(C)(C)C)[C@@H](O[Si](C)(C)C(C)(C)C)[C@H]3O[Si](C)(C)C(C)(C)C)c2=O)cc1 (stereo partly drawn)
[9]
  MIC: > 128 µg/mL
[10]
  MIC: > 128 µg/mL
[11]
  MIC: 8 µg/mL (≈ 7.68 µM)
[11]; Staphylococcus sp., read-out: MIC
  MIC: 8 µg/mL (≈ 7.68 µM)
[12]
  MIC: 128 µg/mL (≈ 123 µM)
[13]
  MIC: 8 µg/mL (≈ 7.68 µM)
[14]
  MIC: 8 µg/mL (≈ 7.68 µM)
[15]
  MIC: 8 µg/mL (≈ 7.68 µM)
[2]
  Inhibitory activity: inactive
[16]
  MIC: > 128 µg/mL
[17]
  MIC: > 128 µg/mL
[18]
  MIC: 4 µg/mL (≈ 3.84 µM)
[19]
  MIC: 8 µg/mL (≈ 7.68 µM)
[20]
  MIC: 128 µg/mL (≈ 123 µM)
[21]
  Inhibitory activity: Inhibit
[22]
  MIC: > 128 µg/mL
[23]
  MIC: > 128 µg/mL
[4]
  MIC: 4 µg/mL (≈ 3.84 µM)
[5]
  Inhibitory activity: inactive
[24]
  MIC: 16 µg/mL (≈ 15.4 µM)
[25]
  MIC: 8 µg/mL (≈ 7.68 µM)
[26]
  MIC: 128 µg/mL (≈ 123 µM)
[6]
  MIC: 128 µg/mL (≈ 123 µM)
[27]
  MIC: 8 µg/mL (≈ 7.68 µM)
[28]
  Inhibitory activity: Inhibit
[7]
  MIC: 8 µg/mL (≈ 7.68 µM)
[8]
  Inhibitory activity: inactive
[29]
  MIC: 128 µg/mL (≈ 123 µM)

## COc1ccc(Cn2c(=O)ccn([C@@H]3OC([C@H](O)[C@H](NCCCNC(=O)[C@@H](C)NC(=O)OCc4ccccc4)C(=O)OC(C)(C)C)[C@@H](O[Si](C)(C)C(C)(C)C)[C@H]3O[Si](C)(C)C(C)(C)C)c2=O)cc1 (stereo partly drawn)
[4]
  MIC: > 128 µg/mL
[6]
  MIC: > 128 µg/mL
[7]
  MIC: 128 µg/mL (≈ 130 µM)

## COc1ccc(Cn2c(=O)ccn([C@@H]3OC([C@H](O)[C@H](NCCCNC(=O)[C@H](NC(=O)[C@H](CCC/N=C(\N)N[N+](=O)[O-])NC(=O)N[C@H](C(=O)OCc4ccccc4)C(C)C)C(O)C(C)C)C(=O)OC(C)(C)C)[C@@H](O[Si](C)(C)C(C)(C)C)[C@H]3O[Si](C)(C)C(C)(C)C)c2=O)cc1 (stereo partly drawn)
[4]
  MIC: > 128 µg/mL
[6]
  MIC: > 128 µg/mL
[7]
  MIC: > 128 µg/mL

## COc1ccc(Cn2c(=O)ccn([C@@H]3OC([C@H](O)[C@H](NCCCNC(=O)[C@H](N)CC(C)C)C(=O)OC(C)(C)C)[C@@H](O)[C@H]3O)c2=O)cc1 (stereo partly drawn)
[4]
  MIC: > 128 µg/mL
[6]
  MIC: > 128 µg/mL
[7]
  MIC: > 128 µg/mL

## COc1ccc(Cn2c(=O)ccn([C@@H]3OC([C@H](O)[C@H](NCCCNC(=O)[C@H](N)CC(C)C)C(=O)O)[C@@H](O)[C@H]3O)c2=O)cc1 (stereo partly drawn)
[4]
  MIC: > 128 µg/mL
[6]
  MIC: > 128 µg/mL
[7]
  MIC: 128 µg/mL (≈ 211 µM)
